# Test results published in PubChem BioAssay AID651572 (The Scripps Research Institute Molecular Screening Center, 2012).
# Screen size: about 360,000 compounds; about 950 (0.26%) were called active. The list comes from a sample in which actives are over-represented; it also holds similar structures and randomly drawn compounds. A number with no mark means an inactive call.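 Rule for the calls: active = inhibition above a per-plate limit, mean inhibition of low control wells plus 3 SD (cut at about 25% in these data); inactive = the rest.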
# Target: ADP-ribosylation factor GTPase-activating protein 1 (Rattus norvegicus) (UniProt Q62848)
# Assay: inhibitors of rat ARFGAP1 GAP activity, primary screen, biochemical, fluorescence polarization, GDP tracer (AID 651572);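 note: 0% = DMSO wells with enzyme and 100% = wells lacking Arfgap1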
# Conditions: Arfgap1-stimulated ARF1 GTP hydrolysis, GDP FP detection; at 16.5 µM; stronger effect = higher value
# In short: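 System: truncated rat Arfgap1 GAP domain / Medium: HEPES-based buffer, pH 7.5 / Also added: N-terminally truncated human ARF1-GTP substrate / Incubation: enzyme reaction 120 min at 25 °C after 20 min preincubation / Measured by: FP of antibody-bound GDP Alexa 633 tracer, ex 620/em 688 nm / Replicates: singlicate, each compound tested once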
# Sequence of ADP-ribosylation factor GTPase-activating protein 1 (Rattus norvegicus) (Q62848 1-136 limits assumed): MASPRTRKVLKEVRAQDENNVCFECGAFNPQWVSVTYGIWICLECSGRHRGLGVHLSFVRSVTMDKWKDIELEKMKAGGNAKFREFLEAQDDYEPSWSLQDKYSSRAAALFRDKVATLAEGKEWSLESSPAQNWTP
row,SMILES,inhibition
1,COC(=O)C1=C(C)N(Cc2cccc(C(F)(F)F)c2)C(=NCc2ccccc2)NC1c1ccc(Cl)cc1 (stereo unspecified),-7.39%
2,Nc1ncnc2c1ncn2C1OC(CO)CC1O (stereo unspecified),3.3%
3,O=C(CCc1ccccc1)Nc1nn[nH]n1,11.2%
4,CCn1c(SCC(=O)N2CCCC2=O)nc2ccccc21,-1.54%
5,CCOC(=O)Cn1c2c(n(-c3ccc(F)cc3)c1=O)C=C(c1ccccc1)[C@@H](C)C(C(=O)N(C)C1CCCCC1)=C2,-3.57%
6,Oc1cccc2ccc(/C=C/c3ccc(Br)s3)nc12,9.22%
7,COc1ccc(N2CCN(C(c3cc4ccc(C)cc4[nH]c3=O)c3nnnn3C3CCCC3)CC2)cc1 (stereo unspecified),7.55%
8,CC1CCc2[nH]c3ccc(C(=O)N(C)CC(=O)Nc4cccc(F)c4)cc3c2C1 (stereo unspecified),28% (active)
9,O=S1(=O)c2c(cccc2N2CCCC2)O[C@H](COCc2ccccc2)CN1C1CC1,-15.6%
10,C[C@H](CO)N1C[C@H](C)[C@@H](CN(C)C(=O)Nc2ccccc2F)OCc2cn(nn2)CCCC1=O,5.05%
11,O=C(O)CCn1cc(/C=C/C(=O)c2ccc(Cl)cc2)c(-c2cccc(Br)c2)n1,26.5% (active)
12,O=C1[C@@H](c2ccccc2)[C@@H](c2ccccc2)N1c1ccccc1,-3.37%
13,Nc1ncnc2c1ncn2[C@@H]1O[C@H](C(=O)N[C@@H](CCc2ccccc2)C(=O)NCC(=O)N2CCOCC2)[C@@H](O)[C@H]1O,-17.3%
14,COc1cccc(CNc2ncc(-c3ccccc3)n2C)c1,-4.8%
15,COc1ccccc1C(=O)N1O[C@]23C=C[C@]14C[C@@H](O)CC[C@]4(C)C2CC[C@]1(C)[C@@H]([C@H](C)/C=C/[C@H](C)C(C)C)CC[C@H]13 (stereo partly specified),-2.43%
16,Cc1ccc(-n2ncc3c(=O)n(-c4ccc(C)c(C)c4)c(-c4ccco4)nc32)cc1,-1.3%

row,SMILES,inhibition
1,COC(=O)c1c(-c2ccc(OC)cc2)c2c(c3c4ccccc4n(S(=O)(=O)c4ccc(C)cc4)c13)C(=O)N(C)C2,2.2%
2,OC(COc1cccc(OCC(O)CN2CCCC2)c1)CN1CCCC1 (stereo unspecified),28.2% (active)
3,CN(C)C(=O)N1CCN(C(=O)[C@@H](Cc2ccccc2)NC(=O)[C@H]2O[C@@H](n3ccc(N)nc3=O)[C@H](O)[C@@H]2O)CC1,5.01%
4,COc1ccc(NC(=O)CSc2nc(N)c(-c3ccccc3)c(=O)[nH]2)cc1,5.45%
5,CCCc1nc2oc3c(OCC)ncnc3c2c2c1COC(C)(C)C2,16.9%
6,CC[C@H](NC(=O)[C@H](Cc1ccccc1)NC(=O)[C@H]1O[C@@H](n2cnc3c(=O)[nH]c(N)nc32)[C@H](O)[C@@H]1O)c1ccccc1,10%
7,COc1ccc(-c2csc(Nc3ccc(O)cc3)n2)cc1,24.8% (active)
8,Cc1cc(C)c2[nH]c(=O)c(C(c3nnnn3Cc3ccc4c(c3)OCO4)N3CCCC3)cc2c1 (stereo unspecified),6.09%
9,C#CCNC(=O)C1=C[C@@H](c2ccccc2)[C@H](CCCO)[C@@H](OCC)O1,0.84%
10,COc1cccc(NC(=O)N(C)C[C@@H]2OCc3cn(nn3)CCCC(=O)N([C@@H](C)CO)C[C@H]2C)c1,2.11%
11,S=C(NCc1cccs1)Nc1ccc(Cl)cc1,28.2% (active)
12,COc1ccc(C(CNC(=O)c2cccc(S(=O)(=O)Nc3ccccc3Cl)c2)N2CCOCC2)cc1 (stereo unspecified),27% (active)
13,COC(=O)Cc1nnn2c1[C@H](C)[C@@H](OC)c1cc(Br)ccc1-2,-3.05%
14,COc1ccccc1OCc1nnc(SCC(N)=O)n1-c1ccccc1,3.32%
15,CN1C(=O)C2CC(O)C(SC3CC4C(=O)N(C)C(=O)C4CC3O)CC2C1=O (stereo unspecified),-0.39%
